Screens: PubChem, Johns Hopkins Ion Channel Center
Most compounds without a hit are left out; they make up all but 3.5% or so of the library.
RGS4 pot: RGS4 potentiation or activation | B-score at 10 µM | AID 463111 | HEK293 M3R/inducible RGS4, carbachol calcium flux Fluo4; active compounds read low | 310,000 compounds, 0.92% hits;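 active = B-score of the integrated calcium signal more than 4 SD below the library mean, with starting fluorescence not abnormally high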;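 note: negative B-score means reduced calcium response which marks RGS4 activation or potentiation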
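test system = HEK293 cells with stable M3R and inducible RGS4 | schedule = recording 10 s baseline at 1 Hz, 100 s post-agonist | technique = Fluo4-AM (2 µM) calcium-flux fluorescence, kinetic read | measure = Agonist-evoked peak-minus-minimum fluorescence over baseline, integrated ratio, B score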
RGS4 inh: human RGS4 inhibition | P49798 | HEK293 M3R/RGS4 inducible, Fluo-4 calcium flux; active compounds read high; triggered by carbachol at its EC20 | B-score at 10 µM | 310,000 compounds, 0.45% hits;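 active = B-score, a plate-corrected calcium signal, over three deviations above library mean, with baseline fluorescence within five deviations of library mean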;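 note: RGS4 expression induced by doxycycline in cells with stable M3 receptor; B-score is computed from the integrated fluorescence ratio over baseline after carbachol; higher B-score means a larger calcium signal and so more RGS4 inhibition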
Target sequence (P49798 whole entry, looked up): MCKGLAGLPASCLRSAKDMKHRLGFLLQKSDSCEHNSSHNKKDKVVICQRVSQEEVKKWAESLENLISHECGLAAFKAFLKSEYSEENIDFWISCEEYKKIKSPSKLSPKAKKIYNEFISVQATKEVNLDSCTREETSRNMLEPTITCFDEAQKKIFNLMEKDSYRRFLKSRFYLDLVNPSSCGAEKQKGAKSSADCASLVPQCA
MrgX1 allo act: human MrgX1 positive allosteric modulation, primary screen. Q96LB2. MrgX1-HEK293, Fluo-4 calcium flux, FDSS; active compounds read high. B-score at 10 µM. 310,000 compounds, 0.63% hits;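 active = plate-corrected calcium response at least 3 library SD above typical, normal starting fluorescence, not activating the receptor alone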;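 note: compound read alongside a low EC10 to EC30 dose of BAM8-22 agonist; peak minus trough fluorescence over baseline measured at the second addition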
Target sequence (Q96LB2 whole entry, looked up): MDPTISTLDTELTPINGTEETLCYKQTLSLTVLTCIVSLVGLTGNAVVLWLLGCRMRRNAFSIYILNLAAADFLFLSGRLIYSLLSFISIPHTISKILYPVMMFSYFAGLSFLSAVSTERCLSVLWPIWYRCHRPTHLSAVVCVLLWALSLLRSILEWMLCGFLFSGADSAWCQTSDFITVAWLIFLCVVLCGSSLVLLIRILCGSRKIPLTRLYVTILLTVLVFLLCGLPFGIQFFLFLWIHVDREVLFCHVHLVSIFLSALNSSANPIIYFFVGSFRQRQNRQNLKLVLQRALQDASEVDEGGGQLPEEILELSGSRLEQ
MrgX1 ag: human MrgX1 receptor agonism, primary screen. Q96LB2. MrgX1-HEK293 cells, Fluo-4 calcium fluorescence, agonist mode; active compounds read high. B-score at 10 µM. 310,000 compounds, 0.44% hits. AID 588627;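 active = calcium response B-score plate-corrected fluorescence ratio at least 3 library SD, with starting fluorescence B-score inside 5 SD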
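Test system: HEK293 cells stably expressing human MrgX1 receptor; Input: fifteen thousand cells per well; Dosing: compound delivered in addition one of three; Schedule: overnight seeding, then 1 h dark dye loading; Technique: Fluo-4 NW calcium fluorescence; Measure: B-scored fluorescence response ratio; Controls: positive and negative controls per plate.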
MrgX1 antagonist: antagonists of human MrgX1 receptor | Q96LB2 | MRGX1-HEK293 calcium flux, Fluo-4, BAM8-22 antagonism; active compounds read low | B-score at 10 µM | 310,000 compounds, 1.3% hits;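 active = calcium-response B-score plate-corrected more than 3 library SD below zero, starting fluorescence within 5 deviations, no agonist response on first addition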;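 note: peak minus trough fluorescence over baseline after final BAM8-22 challenge near maximal dose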
Of the large screens only hits and unclear results are named; the others gave an inactive call; ! = not active in a repeat.

CN(C(=O)CSc1nnc(CN2CCCC2)n1Cc1ccccc1)c1ccccc1	none
Nc1c(-c2ccccc2)sc2ccc3ccccc3[n+]12	none
CCOC(=O)c1ccccc1NC(=O)N1CCn2c(C)ccc2C1CC (stereo not given)	none
Cc1ccc(C(=O)OCC(=O)Nc2sc3c(c2C#N)CCCC3)cc1NC(=O)c1ccco1	RGS4 pot -7.48
Cc1cccc(N2CCN(C(=O)c3c(Cl)cnn3C)CC2)c1C	none
CCOC(=O)Cc1csc(Nc2ccc(Cl)cc2)n1	none
Cn1c(=O)c2c(nc(SCC(=O)c3ccccc3F)n2C)n(C)c1=O	MrgX1 antagonist -7
O=C1/C(=C/c2ccccn2)SC(=S)N1NS(=O)(=O)c1ccccc1	MrgX1 allo act 8.94, MrgX1 antagonist -5.32
CCN(CC)CCOc1ccc2c(c1)C(=NO)c1cc(OCCN(CC)CC)ccc1-2	none
CCOC(=O)COc1ccc(/C=C2/C(=O)NN(c3ccc(F)cc3)C2=O)cc1OC	MrgX1 ag 46
COc1ccc([N+](=O)[O-])cc1NC(=O)Cc1noc2ccccc12	MrgX1 antagonist -9.7
COc1cnn(-c2ccc(C)cc2)c(=O)c1SCc1ccccc1	MrgX1 ag 30
N#Cc1ccc(S(=O)(=O)NC2CC2)cc1	none
Cc1c(C(=O)/C=C/c2cccs2)oc2ccc(F)cc12	MrgX1 antagonist -6
Cc1ccc(-c2c[n+](CC(=O)N3c4ccccc4Sc4ccccc43)c3n2CCC3)cc1	RGS4 pot -8.89
Cc1ccc(NC(=O)C2C3/C=C\CCCCC32)cc1 (stereo not given)	none
Cc1cc(C)cc(OCC(=O)NNC(=S)NC(=O)C2CC2)c1	MrgX1 ag 32.1
CC(C)(C)c1cc(NCc2ccccn2)n2ncc(-c3ccccc3)c2n1	none
O=C(CNC(=O)c1ccc(Cl)c([N+](=O)[O-])c1)OCN1C(=O)c2ccccc2C1=O	none
CC(=O)Nc1ccc(S(=O)(=O)NNC(=O)c2sc(=S)n(C)c2C)cc1	MrgX1 antagonist -4.6
Cc1ccnc(NC(=O)C(C)n2cc([N+](=O)[O-])cn2)c1 (stereo not given)	none
COc1ccc(CNS(=O)(=O)CCNC(=O)c2ccc(OC)cc2)cc1	MrgX1 antagonist -4.9
COc1ccc(N=c2oc3ccccc3cc2C(=O)Nc2ccccn2)cc1OC	none
CCOc1ccc(C(=O)Nc2ccc(NC(=O)c3cccs3)cc2)cc1[N+](=O)[O-]	MrgX1 antagonist -7.26
CC(C)c1ccc(NC(=O)C2CCN(S(=O)(=O)c3ccc4c(c3)C(C)(C)C(=O)N4C)CC2)cc1	none
CCN(CC)CCC/C(=N\O)C(O)(c1ccccc1)c1ccccc1	RGS4 pot -10.4
CC(C)OC(=O)c1c2nc3ccccc3nc2n2c1[nH]c(=O)c1ccccc12	MrgX1 ag 32
COC(=O)Cn1c(=NC(=O)c2ccc(Cl)s2)sc2cc(C)ccc21	MrgX1 antagonist -5.89
O=C1OC(c2ccc(F)cc2)=C/C1=C\c1ccc([N+](=O)[O-])o1	MrgX1 antagonist -7.8
O=C1SCCC1NS(=O)(=O)c1ccc([N+](=O)[O-])cc1 (stereo not given)	none
N#Cc1c(-n2cccc2/C=N/O)sc2c1CCCC2	MrgX1 ag 32
CCOC(=O)C1=C(COCCN)NC(C)=C(C(=O)OC)C1c1ccccc1Cl (stereo not given)	MrgX1 ag 27!
CCC(C)c1ccccc1NC(=O)C(C)OC(=O)CN1C(=O)NC(C)(C)C1=O (stereo not given)	none
CC1=CC(=O)C=C(C)C1=NOc1ccc([N+](=O)[O-])cc1	MrgX1 ag 33
COc1ccc(N2CCN(C(c3ccc4ncccc4c3)c3nnnn3C(C)C)CC2)cc1 (stereo not given)	none
COc1ccccc1NS(=O)(=O)c1cc(NC(=O)Nc2cccc(C)c2)ccc1N1CCCCC1	none
O=C(Nc1ccc(Oc2ccccc2)cc1)C1CCN(c2c3c(nc4ncnn24)CCC3)CC1	RGS4 pot -12
NC[C@H](O)c1ccc(O)c(O)c1	MrgX1 ag 39 (no result: RGS4 pot, RGS4 inh)
COc1cc(/C=C2/C(=N)N3C(=NC2=O)SN=C3S(C)(=O)=O)ccc1OS(=O)(=O)c1ccccc1	MrgX1 allo act 28.4
CCOC(=O)N1CCN(c2nc(N(c3ccccc3)c3ccccc3)nc(-n3ccnc3)n2)CC1	RGS4 pot -7.09
O=C1N/C(=C\c2ccc(N3CCOCC3)c(F)c2)C(=O)N1Cc1ccccc1	MrgX1 antagonist -8.6
O=C(O)CSCC(=O)Nc1ccc(-c2nc3ccccc3s2)cc1	none
CN1CCN(c2ccc(NC(=O)c3ccc(Oc4ccccc4)cc3)cc2)CC1	RGS4 pot -7.7
COc1cc(/C=C2\SC(N)=NC2=O)cc(Cl)c1O	MrgX1 ag 29.9
CCCCCCNC(=O)CCc1nc2cccnc2n1Cc1ccc(OC)cc1	none
COc1cc(/C=C2\SC(=S)N(NC(=O)c3ccccc3O)C2=O)ccc1O	MrgX1 ag 40.2
Cc1ccc(S(=O)(=O)c2cn(Cc3ccc(F)cc3)c3cc4c(cc3c2=O)OCO4)cc1	MrgX1 antagonist -4.56
Cc1ccccc1CN(CC(=O)Nc1cccc([N+](=O)[O-])c1)S(=O)(=O)c1ccc(Cl)cc1	RGS4 pot -7.2
Nc1ncnc2c1ncn2[C@@H]1O[C@H](COP(=O)(O)OP(=O)(O)OP(=O)(O)O)[C@@H](O)[C@H]1O	MrgX1 ag 45 (no result: RGS4 pot, RGS4 inh)
CCc1ccccc1NC(=O)CSc1nnc(Cn2nnc3ccccc32)n1C	RGS4 pot -7.5
CCOc1ccc(C2C(C#N)=C(N)SC(N)=C2C#N)c(OCC)c1	none
CCn1cc(C(=S)N2CCC(C(N)=O)CC2)c2ccccc21	none
O=C(NN1C(=O)/C(=C/c2ccc(O)cc2)SC1=S)c1cccc(O)c1	none
COc1cc(/C=N/n2cnnc2)ccc1OS(=O)(=O)c1ccccc1[N+](=O)[O-]	MrgX1 antagonist -6.6
FC(F)(F)c1nc(SCc2ccccc2)n[nH]1	none
O=C(OCC(=O)N(Cc1ccccc1)Cc1ccccc1)c1ccccc1NCCO	RGS4 pot -9.3
COC(=O)Cn1c(=NC(=O)c2nc3ccccc3s2)sc2cc(S(C)(=O)=O)ccc21	MrgX1 antagonist -5.24
CCOC(=O)c1nnn(-c2nonc2-n2cccc2)c1CCl	none
Cc1ccc(C)c(-c2cc(C(=O)Nc3cccnc3)c3ccccc3n2)c1	RGS4 pot -7.61
Nc1nc(-c2ccccn2)nc(N)c1Cc1c(F)cccc1Cl	none
